ChEMBL document CHEMBL1147795, “cis-2,5-dicyanopyrrolidine inhibitors of dipeptidyl peptidase IV: synthesis and in vitro, in vivo, and X-ray crystallographic characterization” (J Med Chem, 2006)
Active and inactive are the calls of the source. The rule behind the calls is not given here.

Columns and labels:
Dipeptidyl peptidase 4 = Dipeptidyl peptidase 4 (Homo sapiens, UniProt P27487); assay: Inhibition of human recombinant DPP4
[1] = molecular target: Dipeptidyl peptidase 4 (Mus musculus) (UniProt P28843); assay: Lowering of glucose level in diabetic KK/H1J mouse at 5 mg/kg, po; assay type: functional, organism-based; set-up: dose 5 mg/kg
Chain of Dipeptidyl peptidase 4 (Mus musculus) (P28843 whole entry, looked up): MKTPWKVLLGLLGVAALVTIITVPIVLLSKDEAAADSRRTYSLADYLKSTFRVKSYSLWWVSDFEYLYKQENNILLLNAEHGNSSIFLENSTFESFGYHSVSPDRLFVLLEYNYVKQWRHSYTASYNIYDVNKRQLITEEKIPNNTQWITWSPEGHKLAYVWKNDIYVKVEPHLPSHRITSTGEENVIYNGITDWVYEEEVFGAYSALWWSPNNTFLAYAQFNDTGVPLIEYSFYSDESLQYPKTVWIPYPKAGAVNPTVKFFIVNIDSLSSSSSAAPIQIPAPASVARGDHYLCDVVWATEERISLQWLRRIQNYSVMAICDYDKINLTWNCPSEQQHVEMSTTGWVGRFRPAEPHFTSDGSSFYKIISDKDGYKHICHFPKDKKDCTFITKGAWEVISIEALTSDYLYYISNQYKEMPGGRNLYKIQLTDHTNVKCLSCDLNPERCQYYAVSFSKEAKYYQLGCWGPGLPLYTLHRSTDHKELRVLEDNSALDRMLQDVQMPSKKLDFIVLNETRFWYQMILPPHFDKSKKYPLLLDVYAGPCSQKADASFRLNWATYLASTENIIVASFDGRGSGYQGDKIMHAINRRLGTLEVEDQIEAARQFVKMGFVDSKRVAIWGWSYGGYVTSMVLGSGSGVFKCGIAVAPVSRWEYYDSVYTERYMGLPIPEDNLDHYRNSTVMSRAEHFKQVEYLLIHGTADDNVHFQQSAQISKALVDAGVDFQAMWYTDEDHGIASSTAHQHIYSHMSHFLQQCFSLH
How it was run: (§1)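 Diabetic KK/H1J mice fasted overnight, 10 per group, dosed orally in 0.5% methylcellulose. Glucose given orally at t = 15 min; plasma glucose at t = 45 min.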

Rattus norvegicus [2] = species on record: Rattus norvegicus; assay: Hepatic clearance in Sprague-Dawley rat; assay type: ADME, organism-based, Liver; conditions: in vivo
How it was run: (§2)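 Male Sprague-Dawley rats (200-250 g), jugular vein cannulated. IV bolus 1.0 mg/kg in sterile saline; oral gavage 5.0 mg/kg in 0.5% methylcellulose. Blood sampled 0 to 24 h into lithium heparin, plasma frozen at -70 °C, compound quantified by LC/MS/MS after acetonitrile protein precipitation (standard curve 1.0-2000 ng/mL).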

[3] = Volume of distribution in Sprague-Dawley rat; assay type: ADME, organism-based; conditions: in vivo, read-out: Vdss; how it was run: as §2
[4] = Half life in Sprague-Dawley rat at 1 mg/kg, iv; assay type: ADME, organism-based; set-up: dose 1 mg/kg, route intravenous; conditions: in vivo; how it was run: as §2
[5] = Half life in Sprague-Dawley rat at 5 mg/kg, po; assay type: ADME, organism-based; set-up: dose 5 mg/kg, route oral; conditions: in vivo; how it was run: as §2
[6] = Bioavailability in Sprague-Dawley rat; assay type: ADME, organism-based; conditions: in vivo; how it was run: as §2
[7] = molecular target: Dipeptidyl peptidase 4 (Mus musculus) (UniProt P28843); assay: Lowering of glucose level in diabetic KK/H1J mouse at 10 mg/kg, po; assay type: functional, organism-based; set-up: dose 10 mg/kg; how it was run: as §1
[8] = molecular target: Dipeptidyl peptidase 4 (Mus musculus) (UniProt P28843); assay: Lowering of glucose level in diabetic KK/H1J mouse at 2.5 mg/kg, po; assay type: functional, organism-based; set-up: dose 2.5 mg/kg; how it was run: as §1
[9] = molecular target: Dipeptidyl peptidase 4 (Mus musculus) (UniProt P28843); assay: Lowering of glucose level in diabetic KK/H1J mouse at 0.3 mg/kg, po; assay type: functional, organism-based; set-up: dose 0.3 mg/kg
How it was run: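 Overnight-fasted diabetic KK/H1J mice, 10 per group, given compound orally in 0.5% methylcellulose (0.2 mL per mouse), then an oral glucose challenge at t = 15 min. Retro-orbital bleeds were taken at 0, 15 and 45 min for plasma glucose. […] Scored significant or nonsignificant.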

[10] = molecular target: Dipeptidyl peptidase 4 (Mus musculus) (UniProt P28843); assay: Increase in plasma GLP1 level in KK mouse at 5 mg/kg, po after 2 hrs; assay type: functional, organism-based; set-up: dose 5 mg/kg
How it was run: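 Fed KK mice dosed 5 mg kg^-1 orally at t = 0. Blood sampled at intervals over 2 h for plasma GLP-1 and DPP-IV activity.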

Rattus norvegicus [11] = assay: Increase in thiocyanate ion in rat plasma at 15 mg/kg, po after 24 hrs; assay type: ADME, organism-based; set-up: dose 15 mg/kg, route oral; conditions: in vivo
How it was run: (§3)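 Stored plasma from earlier oral dosing (rat 15 mg kg^-1, dog and monkey 3 mg kg^-1) analysed for thiocyanate through 24 h, compared with the t = 0 sample.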

Canis familiaris [12] = assay: Increase in thiocyanate ion in dog plasma at 3 mg/kg, po after 24 hrs; assay type: ADME, organism-based, Canis lupus familiaris; set-up: dose 3 mg/kg, route oral; conditions: in vivo; how it was run: as §3
Rhesus monkey = assay: Increase in thiocyanate ion in monkey plasma at 3 mg/kg, po after 24 hrs; assay type: ADME, organism-based; set-up: dose 3 mg/kg, route oral; conditions: in vivo; how it was run: as §3
[13] = Tmax in cynomolgus monkey; assay type: ADME, organism-based, Macaca fascicularis; conditions: in vivo
How it was run: (§4)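 Dog and monkey PK: oral dosing at 1 mg kg^-1 in sterile water, intravenous at 1 mg kg^-1 in sterile saline.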

Rattus norvegicus [14] = species on record: Rattus norvegicus; assay: Cmax in Sprague-Dawley rat; assay type: ADME, organism-based; conditions: in vivo; how it was run: as §2
Rattus norvegicus [15] = species on record: Rattus norvegicus; assay: AUC (0-infinity) in Sprague-Dawley rat; assay type: ADME, organism-based, Plasma; set-up: time infinity; conditions: in vivo; how it was run: as §2
[16] = Percent of unbound ligand in Sprague-Dawley rat plasma; assay type: ADME, cell-free
[17] = Percent of unbound ligand in Beagle dog plasma; assay type: ADME, cell-free, Canis lupus familiaris
[18] = Percent of unbound ligand in cynomolgus monkey plasma; assay type: ADME, cell-free, Macaca fascicularis
[19] = Percent of unbound ligand in human plasma; assay type: ADME
Canis familiaris [20] = species on record: Canis familiaris; assay: Hepatic clearance in Beagle dog; assay type: ADME, organism-based, Canis lupus familiaris, Liver; conditions: in vivo; how it was run: as §4
[21] = Volume of distribution in Beagle dog; assay type: ADME, organism-based, Canis lupus familiaris; conditions: in vivo, read-out: Vdss; how it was run: as §4
[22] = Half life in Beagle dog at 1 mg/kg, iv; assay type: ADME, organism-based, Canis lupus familiaris; set-up: dose 1 mg/kg, route intravenous; conditions: in vivo; how it was run: as §4
[23] = Half life in Beagle dog at 1 mg/kg, po; assay type: ADME, organism-based, Canis lupus familiaris; set-up: dose 1 mg/kg, route oral; conditions: in vivo; how it was run: as §4
[24] = Bioavailability in Beagle dog; assay type: ADME, organism-based, Canis lupus familiaris; conditions: in vivo; how it was run: as §4
Cynomolgus monkey = assay: Hepatic clearance in cynomolgus monkey; assay type: ADME, organism-based, Macaca fascicularis, Liver; conditions: in vivo; how it was run: as §4
[25] = Volume of distribution in cynomolgus monkey; assay type: ADME, organism-based, Macaca fascicularis; conditions: in vivo, read-out: Vdss; how it was run: as §4
[26] = Half life in cynomolgus monkey at 1 mg/kg, iv; assay type: ADME, organism-based, Macaca fascicularis; set-up: dose 1 mg/kg, route intravenous; conditions: in vivo; how it was run: as §4
[27] = Half life in cynomolgus monkey at 1 mg/kg, po; assay type: ADME, organism-based, Macaca fascicularis; set-up: dose 1 mg/kg, route oral; conditions: in vivo; how it was run: as §4
[28] = Bioavailability in cynomolgus monkey; assay type: ADME, organism-based, Macaca fascicularis; conditions: in vivo; how it was run: as §4
[29] = Tmax in Sprague-Dawley rat; assay type: ADME, organism-based; conditions: in vivo; how it was run: as §2
[30] = Tmax in Beagle dog; assay type: ADME, organism-based, Canis lupus familiaris; conditions: in vivo; how it was run: as §4
[31] = Solubility in phosphate buffered saline at pH 6.5; assay type: physicochemical
How it was run: (§5)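 Solubility of the mono-hydrochloride salt measured in PBS pH 6.5 and in unbuffered water; final pH of the water solution 2.0.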

[32] = Solubility in unbuffered water; assay type: physicochemical; how it was run: as §5
[33] = molecular target: Dipeptidyl peptidase 4 (Mus musculus) (UniProt P28843); assay: Lowering of glucose level in diabetic KK/H1J mouse at 3 mg/kg, po; assay type: functional, organism-based; set-up: dose 3 mg/kg; how it was run: as §1

Chain of Dipeptidyl peptidase 4 (P27487 whole entry): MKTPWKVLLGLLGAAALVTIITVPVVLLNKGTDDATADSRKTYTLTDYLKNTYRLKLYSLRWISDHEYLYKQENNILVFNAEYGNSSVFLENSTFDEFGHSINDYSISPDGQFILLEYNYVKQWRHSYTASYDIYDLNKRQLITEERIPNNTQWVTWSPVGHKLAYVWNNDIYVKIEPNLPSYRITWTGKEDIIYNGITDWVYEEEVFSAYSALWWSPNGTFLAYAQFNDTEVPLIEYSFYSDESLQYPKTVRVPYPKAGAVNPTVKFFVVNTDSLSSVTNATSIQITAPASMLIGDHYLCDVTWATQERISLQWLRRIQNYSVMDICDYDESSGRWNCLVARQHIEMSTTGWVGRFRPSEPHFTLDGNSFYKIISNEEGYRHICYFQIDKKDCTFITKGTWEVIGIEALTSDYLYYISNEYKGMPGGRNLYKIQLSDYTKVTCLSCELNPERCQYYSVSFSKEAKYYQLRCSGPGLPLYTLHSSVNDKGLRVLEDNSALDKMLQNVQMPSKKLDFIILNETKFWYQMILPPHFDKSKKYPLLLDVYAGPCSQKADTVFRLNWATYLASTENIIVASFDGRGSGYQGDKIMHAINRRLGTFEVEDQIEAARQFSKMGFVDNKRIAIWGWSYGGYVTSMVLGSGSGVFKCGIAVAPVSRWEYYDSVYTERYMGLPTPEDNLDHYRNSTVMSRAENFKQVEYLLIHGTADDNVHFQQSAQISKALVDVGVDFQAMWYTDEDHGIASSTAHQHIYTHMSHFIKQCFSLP

CCC(C)(C)NCC(=O)N1[C@H](C#N)CC[C@@H]1C#N
IC50 (Dipeptidyl peptidase 4): > 3 µM

N#C[C@@H]1CC[C@H](C#N)N1C(=O)CNC12CC3CC(CC1C3)C2
Activity [1]: 62%
IC50 (Dipeptidyl peptidase 4): 0.072 µM

N#C[C@@H]1CC[C@H](C#N)N1C(=O)CNC1(CCCO)CCCCC1
IC50 (Dipeptidyl peptidase 4): > 3 µM

CC1(C)CCCC1(C)NCC(=O)N1[C@H](C#N)CC[C@@H]1C#N (stereo partly drawn)
IC50 (Dipeptidyl peptidase 4): > 3 µM

COC(=O)C1(NCC(=O)N2[C@H](C#N)CC[C@@H]2C#N)CCCC1
IC50 (Dipeptidyl peptidase 4): > 3 µM

N#C[C@@H]1CC[C@H](c2ccccc2)N1C(=O)CNC1(CO)CCCC1
IC50 (Dipeptidyl peptidase 4): > 30 µM

N#C[C@@H]1CC[C@H](C#N)N1C(=O)CNC12CC3(F)CC(F)(CC(F)(C3)C1)C2
IC50 (Dipeptidyl peptidase 4): > 3 µM

COCC1(NCC(=O)N2[C@H](C#N)CC[C@@H]2C#N)CCCC1
CL (Rattus norvegicus [2]): 98 mL/min/kg
Vd [3]: 1.6 L/kg
half-life [4]: 12 min
half-life [5]: 38.4 min
bioavailability [6]: 48%
IC50 (Dipeptidyl peptidase 4): 0.084 µM
Activity [7]: 74%

N#C[C@@H]1CC[C@H](C#N)N1C(=O)CNC1(Cc2ccccc2)CCCCC1
IC50 (Dipeptidyl peptidase 4): > 3 µM

CCOCC1(NCC(=O)N2[C@H](C#N)CC[C@@H]2C#N)CCCC1
IC50 (Dipeptidyl peptidase 4): 0.064 µM
Activity [7]: 79%

N[C@H](C(=O)N1CC(F)(F)C(F)(F)C1)C1CCCCC1
Activity [7]: 57%

C#CC1(NCC(=O)N2[C@H](C#N)CC[C@@H]2C#N)CCCCC1
IC50 (Dipeptidyl peptidase 4): > 3 µM

CNC(=O)C1(NCC(=O)N2[C@H](C#N)CC[C@@H]2C#N)CCCC1
IC50 (Dipeptidyl peptidase 4): > 3 µM

CC1(NCC(=O)N2[C@H](C#N)CC[C@@H]2C#N)COC(C)(C)OC1
IC50 (Dipeptidyl peptidase 4): > 3 µM

N#C[C@@H]1CC[C@H](C#N)N1C(=O)CNC1(CO)CCCC1 [listing 1 of 2 here]
Activity [8]: 59%
Activity [9]: 46%
Activity [10]: Active
Activity [7]: 67%

CC(C)(C)C(C)(C)NCC(=O)N1[C@H](C#N)CC[C@@H]1C#N
IC50 (Dipeptidyl peptidase 4): > 3 µM

CCCCOCC1(NCC(=O)N2[C@H](C#N)CC[C@@H]2C#N)CCCC1
IC50 (Dipeptidyl peptidase 4): 0.091 µM
Activity [7]: 16%

N#C[C@@H]1CC[C@H](C#N)N1C(=O)CNC1(CO)CCCC1 [listing 2 of 2 here]
Activity (Rattus norvegicus [11]): Not Active
Activity (Canis familiaris [12]): Not Active
Activity (Rhesus monkey): Not Active
Tmax [13]: ≤ 60 min
Cmax (Rattus norvegicus [14]): Dose-dependent effect
AUC (Rattus norvegicus [15]): Dose-dependent effect
CL (Rattus norvegicus [2]): 70 mL/min/kg
Vd [3]: 1.4 L/kg
half-life [4]: 18 min
half-life [5]: 162 min
bioavailability [6]: 77%
fraction unbound [16]: 1
fraction unbound [17]: 1
fraction unbound [18]: 0.84
fraction unbound [19]: 0.77
CL (Canis familiaris [20]): 22 mL/min/kg
Vd [21]: 1.3 L/kg
half-life [22]: 48 min
half-life [23]: 318 min
bioavailability [24]: 93%
CL (Cynomolgus monkey): 42 mL/min/kg
Vd [25]: 1.7 L/kg
half-life [26]: 36 min
half-life [27]: 144 min
bioavailability [28]: 42%
Tmax [29]: ≤ 60 min
Tmax [30]: ≤ 60 min

Cl.N#C[C@@H]1CC[C@H](C#N)N1C(=O)CNC1(CO)CCCC1
solubility [31]: > 76 mg/mL
solubility [32]: 200 mg/mL

N#C[C@@H]1CC[C@H](C#N)N1C(=O)CNC12CC3CC(CC(O)(C3)C1)C2
Activity [33]: 45%
CL (Rattus norvegicus [2]): 130 mL/min/kg
Vd [3]: 2.7 L/kg
half-life [4]: 24 min
half-life [5]: 84 min
bioavailability [6]: 42%
IC50 (Dipeptidyl peptidase 4): 0.074 µM

CC1(NCC(=O)N2[C@H](C#N)CC[C@@H]2C#N)CCSC1 (stereo partly drawn)
IC50 (Dipeptidyl peptidase 4): > 3 µM

CCC(C)(C)C1CCC(C)(NCC(=O)N2[C@H](C#N)CC[C@@H]2C#N)C1 (stereo partly drawn)
IC50 (Dipeptidyl peptidase 4): > 3 µM

C[C@@H]1CC(C)(NCC(=O)N2[C@H](C#N)CC[C@@H]2C#N)C[C@@H]1C (stereo partly drawn)
IC50 (Dipeptidyl peptidase 4): > 3 µM

CCC(C)(CC)NCC(=O)N1[C@H](C#N)CC[C@@H]1C#N
IC50 (Dipeptidyl peptidase 4): > 3 µM

N#C[C@@H]1C[C@H](O)CN1C(=O)CNC12CC3CC(CC(C3)C1)C2
IC50 (Dipeptidyl peptidase 4): > 30 µM

CC(C)C(C)(C)NCC(=O)N1[C@H](C#N)CC[C@@H]1C#N
IC50 (Dipeptidyl peptidase 4): > 3 µM

CCC1(NCC(=O)N2[C@H](C#N)CC[C@@H]2C#N)CCCCC1
IC50 (Dipeptidyl peptidase 4): > 3 µM

C[C@H]1CC[C@@H](C#N)N1C(=O)CNC12CC3CC(CC(C3)C1)C2
IC50 (Dipeptidyl peptidase 4): > 30 µM

N#C[C@@H]1CC[C@H](C#N)N1C(=O)CNC1(CCO)CCCC1
IC50 (Dipeptidyl peptidase 4): > 3 µM

N#C[C@@H]1CC[C@H](C#N)N1C(=O)CNC12CC3CC(CC(C3)C1)C2
Activity [33]: 55%
CL (Rattus norvegicus [2]): 80 mL/min/kg
Vd [3]: 3.1 L/kg
half-life [4]: 36 min
